HTR2A ag = agonists of mouse serotonin 5-HT2A receptor (HTR2A). P35363. CHO-K1 mHTR2A beta-arrestin complementation, luminescence; percent of 30 µM serotonin response. activation, % at 7.6 µM. 0.66% of 360,000 active. AID 624169;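 active = activation above a run cutoff, the mean activation of all tested compounds plus 3 SD, cut at about 14% in these data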;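 note: 0% = plate median of compound wells and 100% = 30 µM serotonin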
TbMetRS inhib = blocks T. brucei methionyl-tRNA synthetase activity; 0.4% of 360,000 active; inhibition, % at 11.9 µM; AID 624268; purified T. brucei MetRS, ATP depletion, Kinase-Glo luminescence;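 active = inhibition above a per-plate cutoff of the control wells' mean inhibition plus 3 SD, cut at about 5.5% in these data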;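 note: 0% = DMSO wells median and 100% = median of wells with control inhibitor compound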
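Dosing: 11.9 µM single point; system: parasite MetRS enzyme; technique: luminescence of leftover ATP; times: 15 min enzyme-compound preincubation, 2 h reaction, 10 min detection, 25 °C; replicates: each compound tested once; read-out basis: percent inhibition relative to median high and low control wells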
bovine MsrA act = activates bovine MsrA enzyme; activation, % at 10.6 µM; 0.3% of 360,000 active; purified bovine MsrA, absorbance read-out; in the data active = activation above about 7.5%;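 note: 0% = vehicle and 100% = reference activator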
AHR activator = activators of human aryl hydrocarbon receptor; activation, % at 5 µM; AID 2796; AHR-responsive luciferase reporter cells, luminescence; 2.5% of 320,000 active; in the data active = activation above about 47%;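 note: 0% = vehicle wells and 100% = reference agonist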
Target sequence (P35869 whole entry, looked up): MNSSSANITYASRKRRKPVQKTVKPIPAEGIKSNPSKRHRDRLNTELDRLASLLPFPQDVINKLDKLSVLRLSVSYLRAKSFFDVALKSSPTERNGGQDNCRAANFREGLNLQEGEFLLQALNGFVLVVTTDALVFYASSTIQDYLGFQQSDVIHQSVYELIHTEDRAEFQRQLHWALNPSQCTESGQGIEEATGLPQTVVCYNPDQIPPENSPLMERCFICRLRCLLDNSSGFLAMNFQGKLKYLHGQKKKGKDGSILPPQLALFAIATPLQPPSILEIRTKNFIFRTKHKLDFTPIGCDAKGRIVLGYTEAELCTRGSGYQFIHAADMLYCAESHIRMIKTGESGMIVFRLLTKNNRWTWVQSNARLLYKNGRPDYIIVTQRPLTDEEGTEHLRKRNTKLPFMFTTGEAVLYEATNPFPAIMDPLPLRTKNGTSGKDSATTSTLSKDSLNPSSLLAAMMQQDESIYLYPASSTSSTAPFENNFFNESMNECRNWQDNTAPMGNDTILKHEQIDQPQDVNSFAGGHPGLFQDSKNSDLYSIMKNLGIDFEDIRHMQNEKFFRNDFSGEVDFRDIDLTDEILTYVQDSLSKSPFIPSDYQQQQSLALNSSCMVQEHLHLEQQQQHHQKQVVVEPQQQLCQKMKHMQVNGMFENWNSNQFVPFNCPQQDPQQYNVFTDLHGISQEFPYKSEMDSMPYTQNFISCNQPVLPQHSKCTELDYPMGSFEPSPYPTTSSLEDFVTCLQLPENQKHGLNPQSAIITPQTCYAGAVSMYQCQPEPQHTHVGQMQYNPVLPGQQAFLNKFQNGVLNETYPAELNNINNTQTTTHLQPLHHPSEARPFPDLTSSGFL
MsrA inhibitor = inhibits bovine methionine sulfoxide reductase A | purified bovine MsrA, absorbance read-out | 0.75% of 360,000 active | AID 651718 | inhibition, % at 15.5 µM; in the data active = inhibition above about 4.5%;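 note: 0% = vehicle wells with enzyme and 100% = reference inhibitor wells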
AI-2 QS modul = modulators of Vibrio harveyi AI-2 quorum sensing system. Vibrio harveyi JMH597 AI-2 luminescence/OD600 ratio, 9 h; hits give low values; strain lacks LuxN and CqsS sensors; 0 = neutral-control median. activity change, % at 7.5 µM. 0.4% of 300,000 active. AID 2094; in the data active = activity change below about -75%, passing the limit was not always enough;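 note: luminescence divided by OD600 gain over 9 h not by final OD600 alone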
TbMetRS confirm = confirmation of Trypanosoma brucei MetRS inhibitors; T. brucei MetRS enzyme, luminescence (ATP depletion); 93% of 1,400 active; inhibition, % at 11.9 µM; shares compounds with TbMetRS inhib; in the data active = inhibition above about 7%
Jurkat cytotox = Jurkat T cell cytotoxicity for MetRS hits; shares compounds with TbMetRS inhib; Jurkat cells viability, ATP luminescence; inhibition, % at 8.3 µM; 12% of 1,400 active; AID 624413; in the data active = inhibition above about 15%;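 note: 0% = vehicle and 100% = reference inhibitor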
Tb MetRS inh FP = orthogonal test for Trypanosoma brucei MetRS inhibitors; inhibition, % at 11.9 µM; 44% of 1,400 active; AID 651607; purified T. brucei MetRS, fluorescence polarization; shares compounds with TbMetRS inhib; in the data active = inhibition above about 17%;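 note: 0% = vehicle wells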
* hit, by the source's call. Compounds with a hit are over-represented: about 4.4% of the library has one in this group of screens.

Cc1ccc(OCc2nc(C#N)c(NCc3ccc4c(c3)OCO4)o2)cc1 was read as HTR2A ag -9, TbMetRS inhib 0, bovine MsrA act -1, AHR activator 7, MsrA inhibitor -1 and AI-2 QS modul -4.
For C[C@H](O)[C@@H]1C(=O)N2CCc3c([nH]c4ccccc34)[C@@H]2C[C@@H]1N(C)C(=O)Nc1cc(Cl)cc(Cl)c1 the results were HTR2A ag 3, TbMetRS inhib 71*, bovine MsrA act -4, MsrA inhibitor 1, TbMetRS confirm 91*, Jurkat cytotox 18* and Tb MetRS inh FP 70*.
Screening Cn1cnc2c1c(=O)n(Cc1ccccc1)c(=O)n2C returned HTR2A ag -3, TbMetRS inhib -1, bovine MsrA act -1, AHR activator 3, MsrA inhibitor 0 and AI-2 QS modul 20.
Screening O=c1[nH]c(Nc2ccccc2Cl)cc2ccccc12 returned HTR2A ag 10, TbMetRS inhib 4, bovine MsrA act 1, AHR activator 21, MsrA inhibitor -2 and AI-2 QS modul 40.
Screening CCCCCCCCN1C(=O)[C@@H](CC(=O)N2CCOCC2)C[C@@]2(C(=O)OC)C1=C[C@H](C1CCCC1)O[C@@H]2C returned MsrA inhibitor 0.
Clc1cccc(CNc2nc(-c3cccnc3)nc3ccccc23)c1 was read as HTR2A ag 0, TbMetRS inhib 18*, bovine MsrA act -2, MsrA inhibitor 0, AI-2 QS modul 3, TbMetRS confirm 40*, Jurkat cytotox 12 and Tb MetRS inh FP 28*.
`C=CCNC(=S)NNC(=O)Cn1c(-c2ccccc2)cc(=O)n2ncnc12` gave HTR2A ag 2, TbMetRS inhib 10*, bovine MsrA act 1, AHR activator 2, MsrA inhibitor 1, AI-2 QS modul 12, TbMetRS confirm 17*, Jurkat cytotox 11 and Tb MetRS inh FP 12.
CN(Cc1cc(Cl)cc(Cl)c1)[C@H]1C[C@H]2c3[nH]c4ccccc4c3CCN2C(=O)[C@H]1CO was read as HTR2A ag -1, TbMetRS inhib 62*, bovine MsrA act -1, MsrA inhibitor -1, TbMetRS confirm 106*, Jurkat cytotox -3 and Tb MetRS inh FP 86*.
Screening CCC(C)c1ccccc1NC(=O)c1[nH]c(C)c(C(C)=O)c1C (centres undefined) returned HTR2A ag -2, TbMetRS inhib 0, bovine MsrA act -4, AHR activator 29, MsrA inhibitor 0 and AI-2 QS modul 18.
Screening Nc1cnc(Nc2ccc(Br)cc2)nc1N returned HTR2A ag 2, TbMetRS inhib 1, bovine MsrA act -1, AHR activator 23, MsrA inhibitor 0 and AI-2 QS modul -16.
Screening O=C(CCCSc1nc2ccccc2[nH]1)NCc1ccccc1Cl returned HTR2A ag -1, TbMetRS inhib 10*, bovine MsrA act -5, AHR activator 1, MsrA inhibitor -1, AI-2 QS modul 7, TbMetRS confirm 17*, Jurkat cytotox 7 and Tb MetRS inh FP 6.
COc1cccc(C(c2c(C)[nH]n(-c3ccccc3)c2=O)c2c(C)[nH]n(-c3ccccc3)c2=O)c1OC was read as HTR2A ag 1, TbMetRS inhib 7.7*, bovine MsrA act -7, AHR activator 17, MsrA inhibitor 0, AI-2 QS modul 14, TbMetRS confirm 2, Jurkat cytotox 19* and Tb MetRS inh FP 0.
CCOc1ccccc1NC(=O)CSc1nncc2ccccc12 was read as HTR2A ag -10, TbMetRS inhib -1, bovine MsrA act -7, AHR activator 13 and MsrA inhibitor 2.
`O=C(CN1CCN(c2ccccc2F)CC1)c1c[nH]c2ccc(F)cc12` gave HTR2A ag -3, TbMetRS inhib 11*, bovine MsrA act -8, AHR activator 0, MsrA inhibitor 1, AI-2 QS modul 2, TbMetRS confirm 17*, Jurkat cytotox -10 and Tb MetRS inh FP 2.
For CCNc1nc(NC(C)C)nc(N(C#N)C(C)C(=O)N(C)C)n1 (centres undefined) the results were HTR2A ag 2, TbMetRS inhib 0, bovine MsrA act -12, AHR activator 4, MsrA inhibitor 1 and AI-2 QS modul 14.
For C=CCOc1c(Br)cc(C2NC(=O)NC(C)=C2C(C)=O)cc1OCC (centres undefined) the results were HTR2A ag 0, TbMetRS inhib 7.0*, bovine MsrA act -2, AHR activator 1, MsrA inhibitor 0, AI-2 QS modul 39, TbMetRS confirm 15*, Jurkat cytotox -7 and Tb MetRS inh FP 7.
For Cc1ccc(NS(=O)(=O)c2c(C)[nH]c(C)c2C(=O)N2CCCC2)cc1 the results were HTR2A ag 9, TbMetRS inhib -1, bovine MsrA act -10, AHR activator 0, MsrA inhibitor 1 and AI-2 QS modul 18.
Screening Cc1ccc2[nH]c(=O)c(CN(Cc3ccccc3)C(=S)NCCCN(C)C)cc2c1 returned HTR2A ag -3, TbMetRS inhib 7.0*, bovine MsrA act -2, AHR activator 1, MsrA inhibitor 0, AI-2 QS modul 11, TbMetRS confirm 17*, Jurkat cytotox 17* and Tb MetRS inh FP 10.
CCOc1ccc(/C=N/N(C)c2ccccc2)cc1OC was read as HTR2A ag -5, TbMetRS inhib 0, bovine MsrA act 0, AHR activator 10, MsrA inhibitor 2 and AI-2 QS modul 22.
`O=C1CS/C(=C/C(=O)c2ccccc2)N1` gave HTR2A ag 0, TbMetRS inhib 0, bovine MsrA act -6, AHR activator 14, MsrA inhibitor 5 and AI-2 QS modul 25.
Screening COc1ccc(NC(=O)CC2C(=O)N(c3ccc(OC)cc3)C(=O)N2CCc2cccs2)cc1 (centres undefined) returned HTR2A ag 4, TbMetRS inhib 11*, bovine MsrA act -2, AHR activator 1, MsrA inhibitor -1, AI-2 QS modul 7, TbMetRS confirm 20*, Jurkat cytotox 0 and Tb MetRS inh FP 15.
CCOC(=O)c1c(S(=O)(=O)NC2CCN(C(=O)OCC)CC2)c(C)n(C)c1C was read as HTR2A ag -6, TbMetRS inhib 0, bovine MsrA act -5, AHR activator 3, MsrA inhibitor -1 and AI-2 QS modul 18.
